Results from different studies.
Each line is one published result; the experiments were not run side by side.
Cell line: A-375
Observed: cell growth or viability

| Structure (SMILES) | method | time | endpoint | value |
| --- | --- | --- | --- | --- |
| CNC(=O)c1cc(Oc2ccc(NC(=O)Nc3ccc(Cl)c(C(F)(F)F)c3)cc2)ccn1 |  |  | EC50 | 4000 nM |
| COc1cc(C(=O)c2csc(-c3ccccc3)n2)cc(OC)c1OC | SRB | 96 h | IC50 | 28 nM |
| O=C(O)/C=C/c1ccc(O)c(O)c1 | MTT |  | IC50 | 4800 nM |
| CNc1nc2ccccc2n2c(-c3cccc(OC)c3)cnc12 | neutral red | 96 h | IC50 | 230 nM |
| CC(C)C[C@H](NC(=O)[C@H](Cc1ccccc1)NC(=O)c1cnccn1)B(O)O | ATP luminescence |  | IC50 | 11 nM |
| CN(C)CCOc1ccc(-c2nc(-c3ccncc3)c(-c3ccc4c(c3)CC/C4=N\O)[nH]2)cc1 |  |  | EC50 | 30 nM |
| CC(=O)c1ccc(N=Nc2c(C(=O)O)cc(O)c(O)c2O)cc1 | MTT |  | IC50 | 12900 nM |
| Cn1nccc1Nc1nccc(-c2cc3c(s2)C(C)(C)N(CCN2CCOCC2)C3=O)n1 | resazurin | 96 h | IC50 | 350 nM |
| O=C(O)c1cc(O)c(O)c(O)c1 | MTT |  | IC50 | 18700 nM |
| Cn1nccc1Nc1nccc(-c2ccn([C@H](CO)c3ccc(Cl)c(F)c3)c(=O)c2)n1 | resazurin | 96 h | IC50 | 130 nM |
| COc1cc(Nc2nccc(-c3cnn4nc(OC)ccc34)n2)cc(C(F)(F)F)c1 | ATP luminescence |  | IC50 | 97 nM |
